Reference: ChEMBL document CHEMBL1240368, “Chloroquine modulates HIV-1-induced plasmacytoid dendritic cell alpha interferon: implication for T-cell activation” (Antimicrob Agents Chemother, 2010)
Active and inactive are the calls of the source. The calls are words filed in the database; no cut-off is given here.

Tests used:
[1] = biological target: T1, TLR7 and TLR8 (Homo sapiens) (UniProt Q9NYK1+Q9NR97); test: Inhibition of TLR7/TLR8-mediated IFN-alpha production in 3M-011-stimulated human PBMC at 100 uM after 20 hrs by ELISA
T1 sequence (Q9NR97 whole entry, looked up, one chain of several): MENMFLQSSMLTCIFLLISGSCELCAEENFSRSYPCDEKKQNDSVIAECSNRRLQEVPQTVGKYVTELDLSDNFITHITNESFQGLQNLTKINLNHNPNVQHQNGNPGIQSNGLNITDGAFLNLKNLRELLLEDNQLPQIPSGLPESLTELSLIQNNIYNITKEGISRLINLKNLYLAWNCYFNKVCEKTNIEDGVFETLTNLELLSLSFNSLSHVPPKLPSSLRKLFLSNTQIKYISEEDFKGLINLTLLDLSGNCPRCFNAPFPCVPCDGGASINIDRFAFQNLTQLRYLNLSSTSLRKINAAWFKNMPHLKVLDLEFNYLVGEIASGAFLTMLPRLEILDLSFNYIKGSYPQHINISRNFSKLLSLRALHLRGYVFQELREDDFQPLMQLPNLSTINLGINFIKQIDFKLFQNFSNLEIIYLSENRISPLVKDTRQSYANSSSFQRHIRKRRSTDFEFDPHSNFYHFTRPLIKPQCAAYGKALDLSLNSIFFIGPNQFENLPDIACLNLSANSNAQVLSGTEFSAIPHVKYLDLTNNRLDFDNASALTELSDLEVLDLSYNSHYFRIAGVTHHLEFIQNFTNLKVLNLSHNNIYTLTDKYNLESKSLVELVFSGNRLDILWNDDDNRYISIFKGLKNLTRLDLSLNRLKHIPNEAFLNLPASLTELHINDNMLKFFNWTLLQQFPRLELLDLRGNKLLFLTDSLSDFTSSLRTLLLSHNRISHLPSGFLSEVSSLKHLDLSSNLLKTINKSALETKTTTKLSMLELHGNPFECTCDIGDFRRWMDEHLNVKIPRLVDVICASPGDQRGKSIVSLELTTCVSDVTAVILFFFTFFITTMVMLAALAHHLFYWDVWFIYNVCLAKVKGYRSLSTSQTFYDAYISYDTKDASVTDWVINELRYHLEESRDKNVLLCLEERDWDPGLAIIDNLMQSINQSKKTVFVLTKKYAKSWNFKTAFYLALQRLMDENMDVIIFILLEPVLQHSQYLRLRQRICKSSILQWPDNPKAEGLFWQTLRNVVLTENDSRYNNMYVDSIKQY

[2] = biological target: T2, Toll-like receptor 7 (Homo sapiens) (UniProt Q9NYK1); test: Inhibition of TLR7-mediated IFN-alpha production in aldrithiol-2-treated HIV1 MN-stimulated human PBMC after 20 hrs by ELISA
T2 sequence (whole entry): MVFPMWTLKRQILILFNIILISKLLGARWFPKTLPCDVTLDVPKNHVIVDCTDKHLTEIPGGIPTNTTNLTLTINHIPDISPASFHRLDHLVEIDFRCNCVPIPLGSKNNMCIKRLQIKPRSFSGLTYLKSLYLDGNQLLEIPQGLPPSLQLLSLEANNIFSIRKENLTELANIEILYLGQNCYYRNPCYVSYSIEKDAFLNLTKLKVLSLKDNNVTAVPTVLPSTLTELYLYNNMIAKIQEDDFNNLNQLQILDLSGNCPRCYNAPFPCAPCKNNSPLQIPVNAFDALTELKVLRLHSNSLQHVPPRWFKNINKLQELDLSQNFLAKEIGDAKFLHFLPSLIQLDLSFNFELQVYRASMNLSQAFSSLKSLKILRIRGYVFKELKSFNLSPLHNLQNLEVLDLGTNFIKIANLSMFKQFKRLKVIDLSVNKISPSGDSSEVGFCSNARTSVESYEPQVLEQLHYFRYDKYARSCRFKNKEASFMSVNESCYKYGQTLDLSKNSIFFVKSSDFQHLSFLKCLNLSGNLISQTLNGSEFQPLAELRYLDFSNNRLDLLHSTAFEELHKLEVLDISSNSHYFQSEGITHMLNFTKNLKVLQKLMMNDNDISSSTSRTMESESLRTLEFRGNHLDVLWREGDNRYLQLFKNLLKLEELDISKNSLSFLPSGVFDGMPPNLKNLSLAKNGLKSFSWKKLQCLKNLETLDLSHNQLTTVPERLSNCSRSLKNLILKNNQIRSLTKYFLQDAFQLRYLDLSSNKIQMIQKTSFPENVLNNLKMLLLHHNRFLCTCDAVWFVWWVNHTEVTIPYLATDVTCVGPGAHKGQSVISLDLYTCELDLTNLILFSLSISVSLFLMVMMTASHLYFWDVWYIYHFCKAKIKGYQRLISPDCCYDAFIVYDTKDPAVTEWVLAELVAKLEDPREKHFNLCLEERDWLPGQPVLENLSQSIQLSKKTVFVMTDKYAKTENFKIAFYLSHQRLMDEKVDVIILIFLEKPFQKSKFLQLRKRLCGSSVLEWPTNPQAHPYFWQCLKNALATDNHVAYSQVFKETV

[3] = biological target: T3, Toll-like receptor (TLR7/TLR9) (Homo sapiens) (UniProt Q9NR96+Q9NYK1); test: Inhibition of TLR7/TLR9-mediated activation of aldrithiol-2-treated HIV1 MN-stimulated human PBMC assessed as CD86 expressing cells at 100 uM after 20 hrs by flow cytometry; type: cell-based; design: scale not given: the % may be the effect or the level left
Outline: (§1)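 PBMC preincubated 1 h ± 100 μM chloroquine, stimulated 20 h with AT-2 HIV-1 Ada or MN (500 ng/ml p24); pDC gated Lin1− CD123+ HLA-DR+; surface CD86 (% cells), CD83 (% cells), or intracellular IRAK-4, IRF-7, IDO after Cytofix/Cytoperm with rabbit antibody plus PE anti-rabbit (MFI) by flow cytometry; microvesicle controls.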

[4] = biological target: T2, Toll-like receptor 7 (Homo sapiens); test: Inhibition of TLR7-mediated IFN-alpha production in aldrithiol-2-treated HIV1 Ada-stimulated human PBMC after 20 hrs by ELISA
[5] = biological target: T2, Toll-like receptor 7 (Homo sapiens); test: Inhibition of TLR7-mediated IFN-alpha production in aldrithiol-2-treated HIV1 MN-stimulated human PBMC at 100 uM after 20 hrs by ELISA
[6] = biological target: T3, Toll-like receptor (TLR7/TLR9) (Homo sapiens); test: Inhibition of TLR7/TLR9-mediated indoleamine 2,3-dioxygenase activation in aldrithiol-2-treated HIV1 Ada-stimulated human PBMC assessed as decrease in kynurenine to tryptophan level at 100 uM after 20 hrs by fluorometric assay; type: protein assay
Outline: (§2)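 PBMC (1 × 10^6/well) ± 100 μM chloroquine (1 h preincubation), stimulated 20 h with AT-2 HIV-1, 3M-011 or CpG A. Kynurenine in supernatant: 30% TCA, 50°C, 30 min, then Ehrlich's reagent, absorbance 490 nm. Tryptophan: 20% TCA, then TCA/formaldehyde/FeCl3 at 90°C for 2 h, fluorescence ex 360/em 460 nm. Duplicates, standard curves; reported as kynurenine/tryptophan ratio.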

[7] = biological target: T4, Toll-like receptor 9 (Homo sapiens) (UniProt Q9NR96); test: Inhibition of TLR9-mediated upregulation of PDL1 expression in CpGA-stimulated human PBMC at 100 uM after 20 hrs by flow cytometry
T4 sequence (whole entry): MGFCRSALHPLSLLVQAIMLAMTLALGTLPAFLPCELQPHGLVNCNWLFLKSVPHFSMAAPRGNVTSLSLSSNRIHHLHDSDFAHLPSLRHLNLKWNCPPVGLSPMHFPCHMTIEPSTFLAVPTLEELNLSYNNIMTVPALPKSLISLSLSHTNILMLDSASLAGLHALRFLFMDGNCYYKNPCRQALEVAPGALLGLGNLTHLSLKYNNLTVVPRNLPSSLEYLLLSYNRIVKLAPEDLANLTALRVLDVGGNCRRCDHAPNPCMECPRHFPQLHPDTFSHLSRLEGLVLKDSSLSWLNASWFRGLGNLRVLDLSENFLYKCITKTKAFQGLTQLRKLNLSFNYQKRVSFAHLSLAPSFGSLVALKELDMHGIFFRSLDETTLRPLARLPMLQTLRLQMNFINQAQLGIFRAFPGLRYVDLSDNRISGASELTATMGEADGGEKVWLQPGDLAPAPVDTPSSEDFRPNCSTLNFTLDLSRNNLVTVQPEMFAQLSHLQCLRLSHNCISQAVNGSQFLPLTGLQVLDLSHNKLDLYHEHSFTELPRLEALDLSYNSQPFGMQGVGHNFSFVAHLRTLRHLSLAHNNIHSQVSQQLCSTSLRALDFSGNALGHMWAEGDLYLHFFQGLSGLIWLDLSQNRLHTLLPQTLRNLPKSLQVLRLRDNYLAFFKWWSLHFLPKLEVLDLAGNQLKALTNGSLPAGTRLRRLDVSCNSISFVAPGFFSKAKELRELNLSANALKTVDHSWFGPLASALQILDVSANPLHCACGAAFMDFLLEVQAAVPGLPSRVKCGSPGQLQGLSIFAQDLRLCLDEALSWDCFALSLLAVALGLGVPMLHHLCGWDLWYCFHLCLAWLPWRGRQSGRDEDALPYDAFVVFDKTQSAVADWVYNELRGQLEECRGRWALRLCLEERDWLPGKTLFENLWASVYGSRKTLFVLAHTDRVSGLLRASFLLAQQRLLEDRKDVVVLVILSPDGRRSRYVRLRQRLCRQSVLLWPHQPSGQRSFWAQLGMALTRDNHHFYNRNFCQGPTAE
Outline: (§3)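 Human PBMC (1 × 10^6 cells/well) preincubated 1 h with 100 μM chloroquine or medium, then cultured 20 h at 37°C with AT-2 HIV-1 (500 ng/ml p24), 3M-011 (3.0 μM) or CpG A (4 μg/ml); PDL-1 on pDC read as MFI by flow cytometry.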

[8] = biological target: T3, Toll-like receptor (TLR7/TLR9) (Homo sapiens); test: Inhibition of TLR7/TLR9-mediated maturation of aldrithiol-2-treated HIV1 Ada-stimulated human PBMC assessed as CD83 expressing cells at 100 uM after 20 hrs by flow cytometry; type: cell-based; design: scale not given: the % may be the effect or the level left
Outline: as §1

[9] = biological target: T2, Toll-like receptor 7 (Homo sapiens); test: Inhibition of TLR7-mediated IFN-alpha production in aldrithiol-2-treated HIV1 Ada-stimulated human PBMC at 100 uM after 20 hrs by ELISA
[10] = biological target: T1, TLR7 and TLR8 (Homo sapiens); test: Inhibition of TLR7/TLR8-mediated upregulation of PDL1 expression in 3M-011-stimulated human PBMC at 100 uM after 20 hrs by flow cytometry
Outline: as §3

[11] = biological target: T3, Toll-like receptor (TLR7/TLR9) (Homo sapiens); test: Inhibition of TLR7/TLR9-mediated maturation of aldrithiol-2-treated HIV1 MN-stimulated human PBMC assessed as CD83 expressing cells at 100 uM after 20 hrs by flow cytometry; type: cell-based; design: scale not given: the % may be the effect or the level left
Outline: as §1

[12] = biological target: T3, Toll-like receptor (TLR7/TLR9) (Homo sapiens); test: Inhibition of TLR7/TLR9-mediated activation of exogenous rIFNalpha2A-stimulated human CD8-positive T cells assessed as […] at 5 uM after 20 hrs by flow cytometry; type: cell-based; conditions: T-cell
Outline: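 Bead-enriched CD8+ T cells (indirect negative isolation) preincubated 1 h with 5 μM chloroquine, then given 1,000 U/ml rIFN-α2a for 20 h; CD38 MFI on CD3+ CD8+ cells by flow cytometry; anti-IFN-αR 64G12 (10 μg/ml, 30 min pretreatment) used as comparator; n = 3 experiments.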

[13] = biological target: T4, Toll-like receptor 9 (Homo sapiens); test: Inhibition of TLR9-mediated indoleamine 2,3-dioxygenase activation in CpGA-stimulated human PBMC assessed as decrease in kynurenine to tryptophan level at 100 uM after 20 hrs by ELISA
[14] = biological target: T3, Toll-like receptor (TLR7/TLR9) (Homo sapiens); test: Inhibition of TLR7/TLR9-mediated upregulation of indoleamine 2,3-dioxygenase expression in aldrithiol-2-treated HIV1 MN-stimulated human PBMC at 100 uM after 20 hrs by flow cytometry
Outline: as §1

[15] = biological target: T2, Toll-like receptor 7 (Homo sapiens); test: Inhibition of TLR7-mediated upregulation of IRAK4 expression in aldrithiol-2-treated HIV1 Ada-stimulated human PBMC at 100 uM after 20 hrs by flow cytometry
Outline: as §1

[16] = biological target: T3, Toll-like receptor (TLR7/TLR9) (Homo sapiens); test: Inhibition of TLR7/TLR9-mediated activation of aldrithiol-2-treated HIV1 Ada-stimulated human PBMC assessed as CD86 expressing cells at 100 uM after 20 hrs by flow cytometry; type: cell-based; design: scale not given: the % may be the effect or the level left
Outline: as §1

[17] = biological target: T2, Toll-like receptor 7 (Homo sapiens); test: Inhibition of TLR7-mediated upregulation of IRF7 expression in aldrithiol-2-treated HIV1 MN-stimulated human PBMC at 100 uM after 20 hrs by flow cytometry
Outline: as §1

[18] = biological target: T1, TLR7 and TLR8 (Homo sapiens); test: Inhibition of TLR7/TLR8-mediated indoleamine 2,3-dioxygenase activation in 3M-011-stimulated human PBMC assessed as decrease in kynurenine to tryptophan level at 100 uM after 20 hrs by ELISA; type: protein assay
[19] = biological target: T3, Toll-like receptor (TLR7/TLR9) (Homo sapiens); test: Inhibition of TLR7/TLR9-mediated upregulation of PDL1 expression in aldrithiol-2-treated HIV1 Ada-stimulated human PBMC at 100 uM after 20 hrs by flow cytometry
Outline: as §3

[20] = biological target: T2, Toll-like receptor 7 (Homo sapiens); test: Inhibition of TLR7-mediated upregulation of IRAK4 expression in aldrithiol-2-treated HIV1 MN-stimulated human PBMC at 100 uM after 20 hrs by flow cytometry
Outline: as §1

[21] = biological target: T3, Toll-like receptor (TLR7/TLR9) (Homo sapiens); test: Inhibition of TLR7/TLR9-mediated indoleamine 2,3-dioxygenase activation in aldrithiol-2-treated HIV1 MN-stimulated human PBMC assessed as decrease in kynurenine to tryptophan level at 100 uM after 20 hrs by fluorometric assay; type: protein assay
Outline: as §2

[22] = biological target: T2, Toll-like receptor 7 (Homo sapiens); test: Inhibition of TLR7-mediated upregulation of IRF7 expression in aldrithiol-2-treated HIV1 Ada-stimulated human PBMC at 100 uM after 20 hrs by flow cytometry
Outline: as §1

[23] = biological target: T3, Toll-like receptor (TLR7/TLR9) (Homo sapiens); test: Inhibition of TLR7/TLR9-mediated activation of aldrithiol-2-treated HIV1 Ada-stimulated human PBMC assessed as CD38-MFI level in activated CD8-positive cells at 5 uM after 20 hrs by flow cytometry; type: cell-based
Outline: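 PBMC preincubated 1 h with 5 μM chloroquine, then stimulated with AT-2 HIV-1 Ada for 20 h; CD38 surface expression on gated CD3+ CD8+ T cells by flow cytometry, expressed as CD38 MFI.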

[24] = biological target: T3, Toll-like receptor (TLR7/TLR9) (Homo sapiens); test: Inhibition of TLR7/TLR9-mediated upregulation of indoleamine 2,3-dioxygenase expression in aldrithiol-2-treated HIV1 Ada-stimulated human PBMC at 100 uM after 20 hrs by flow cytometry
Outline: as §1

[25] = biological target: T4, Toll-like receptor 9 (Homo sapiens); test: Inhibition of TLR9-mediated IFN-alpha production in CpGA-stimulated human PBMC at 100 uM after 20 hrs by ELISA
[26] = biological target: T3, Toll-like receptor (TLR7/TLR9) (Homo sapiens); test: Inhibition of TLR7/TLR9-mediated upregulation of PDL1 expression in aldrithiol-2-treated HIV1 MN-stimulated human PBMC at 100 uM after 20 hrs by flow cytometry
Outline: as §3

inhibition [1]: Active
inhibition [2]: Dose-dependent effect
Activity [3]: 8.2%
inhibition [4]: Dose-dependent effect
inhibition [5]: Active
inhibition [6]: Active
inhibition [7]: Active
Activity [8]: 12.6%
inhibition [9]: Active
inhibition [10]: Active
Activity [11]: 14.3%
inhibition [12]: inactive
inhibition [13]: Active
inhibition [14]: Active
inhibition [15]: Active
Activity [16]: 11.1%
inhibition [17]: Active
inhibition [18]: Active
inhibition [19]: Active
inhibition [20]: Active
inhibition [21]: Active
inhibition [22]: Active
inhibition [23]: 23.4%
inhibition [24]: Active
inhibition [25]: Active
inhibition [26]: Active
Compound: CCN(CC)CCCC(C)Nc1ccnc2cc(Cl)ccc12 (stereo unspecified)
